Holding throughout (experiment): Z'-Lyte kinase assay
Common to all, as to assay type: biochemical
Holding throughout (conditions): two replicates

The target in test [1] is T1, Aurora-related kinase 1 (ARK1) (Homo sapiens, UniProt O14965).
T1 sequence (O14965 1-403): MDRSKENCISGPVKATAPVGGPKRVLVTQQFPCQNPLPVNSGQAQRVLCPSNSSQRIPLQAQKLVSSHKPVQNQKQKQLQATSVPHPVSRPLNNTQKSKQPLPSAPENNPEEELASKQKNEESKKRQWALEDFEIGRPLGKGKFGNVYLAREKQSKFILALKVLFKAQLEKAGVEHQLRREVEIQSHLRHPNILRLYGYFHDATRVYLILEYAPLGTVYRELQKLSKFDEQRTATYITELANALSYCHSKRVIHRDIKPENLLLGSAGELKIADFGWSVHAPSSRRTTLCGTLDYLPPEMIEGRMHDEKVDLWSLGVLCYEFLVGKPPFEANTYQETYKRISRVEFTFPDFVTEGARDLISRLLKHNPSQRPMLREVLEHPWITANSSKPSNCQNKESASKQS
Put shortly: (§1)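 Outsourced commercial profiling of the test compound against a panel of 38 non-JAK kinases, all screened with Z'-Lyte technology at a single concentration. Assay conditions and data analysis were specific to each kinase and set by the service provider. Every test was run in duplicate, and percent inhibition is reported separately for each replicate.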

Another test has as its target p160ROCK protein kinase (Homo sapiens, UniProt Q13464). Put shortly: as §1
Test [2] has as its target Vascular endothelial growth factor receptor 2 (VEGFR-2/FLK1) (Homo sapiens, UniProt P35968). Summed up: as §1
Test [3] deals with High affinity nerve growth factor receptor (TRK-A) (Homo sapiens, UniProt P04629). Summed up: as §1
Chain of High affinity nerve growth factor receptor (TRK-A) (P04629 33-796): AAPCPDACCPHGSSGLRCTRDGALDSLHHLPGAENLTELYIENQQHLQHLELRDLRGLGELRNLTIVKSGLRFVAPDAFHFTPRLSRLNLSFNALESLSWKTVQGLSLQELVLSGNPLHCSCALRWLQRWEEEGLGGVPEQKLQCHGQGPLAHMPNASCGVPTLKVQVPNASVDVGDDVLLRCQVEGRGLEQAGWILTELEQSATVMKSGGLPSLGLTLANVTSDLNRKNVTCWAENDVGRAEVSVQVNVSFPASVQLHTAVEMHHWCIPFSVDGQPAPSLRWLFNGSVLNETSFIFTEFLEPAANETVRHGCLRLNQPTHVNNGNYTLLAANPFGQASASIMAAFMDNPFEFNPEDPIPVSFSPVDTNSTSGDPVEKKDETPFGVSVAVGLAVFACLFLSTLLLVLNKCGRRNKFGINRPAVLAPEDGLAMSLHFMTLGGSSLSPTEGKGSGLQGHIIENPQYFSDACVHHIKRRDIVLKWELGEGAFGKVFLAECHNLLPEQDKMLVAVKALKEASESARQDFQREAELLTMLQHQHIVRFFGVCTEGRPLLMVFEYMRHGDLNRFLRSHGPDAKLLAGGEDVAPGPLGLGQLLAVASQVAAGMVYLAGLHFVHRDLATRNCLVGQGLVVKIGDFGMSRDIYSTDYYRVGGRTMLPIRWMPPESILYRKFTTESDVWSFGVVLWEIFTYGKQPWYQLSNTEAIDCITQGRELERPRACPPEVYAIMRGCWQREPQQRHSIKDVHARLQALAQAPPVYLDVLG
The target in test [4] is Mitogen-activated protein kinase kinase kinase kinase 4 (MAP4K4/HGK) (Homo sapiens, UniProt O95819). Summed up: as §1
Chain of Mitogen-activated protein kinase kinase kinase kinase 4 (MAP4K4/HGK) (O95819 2-1239): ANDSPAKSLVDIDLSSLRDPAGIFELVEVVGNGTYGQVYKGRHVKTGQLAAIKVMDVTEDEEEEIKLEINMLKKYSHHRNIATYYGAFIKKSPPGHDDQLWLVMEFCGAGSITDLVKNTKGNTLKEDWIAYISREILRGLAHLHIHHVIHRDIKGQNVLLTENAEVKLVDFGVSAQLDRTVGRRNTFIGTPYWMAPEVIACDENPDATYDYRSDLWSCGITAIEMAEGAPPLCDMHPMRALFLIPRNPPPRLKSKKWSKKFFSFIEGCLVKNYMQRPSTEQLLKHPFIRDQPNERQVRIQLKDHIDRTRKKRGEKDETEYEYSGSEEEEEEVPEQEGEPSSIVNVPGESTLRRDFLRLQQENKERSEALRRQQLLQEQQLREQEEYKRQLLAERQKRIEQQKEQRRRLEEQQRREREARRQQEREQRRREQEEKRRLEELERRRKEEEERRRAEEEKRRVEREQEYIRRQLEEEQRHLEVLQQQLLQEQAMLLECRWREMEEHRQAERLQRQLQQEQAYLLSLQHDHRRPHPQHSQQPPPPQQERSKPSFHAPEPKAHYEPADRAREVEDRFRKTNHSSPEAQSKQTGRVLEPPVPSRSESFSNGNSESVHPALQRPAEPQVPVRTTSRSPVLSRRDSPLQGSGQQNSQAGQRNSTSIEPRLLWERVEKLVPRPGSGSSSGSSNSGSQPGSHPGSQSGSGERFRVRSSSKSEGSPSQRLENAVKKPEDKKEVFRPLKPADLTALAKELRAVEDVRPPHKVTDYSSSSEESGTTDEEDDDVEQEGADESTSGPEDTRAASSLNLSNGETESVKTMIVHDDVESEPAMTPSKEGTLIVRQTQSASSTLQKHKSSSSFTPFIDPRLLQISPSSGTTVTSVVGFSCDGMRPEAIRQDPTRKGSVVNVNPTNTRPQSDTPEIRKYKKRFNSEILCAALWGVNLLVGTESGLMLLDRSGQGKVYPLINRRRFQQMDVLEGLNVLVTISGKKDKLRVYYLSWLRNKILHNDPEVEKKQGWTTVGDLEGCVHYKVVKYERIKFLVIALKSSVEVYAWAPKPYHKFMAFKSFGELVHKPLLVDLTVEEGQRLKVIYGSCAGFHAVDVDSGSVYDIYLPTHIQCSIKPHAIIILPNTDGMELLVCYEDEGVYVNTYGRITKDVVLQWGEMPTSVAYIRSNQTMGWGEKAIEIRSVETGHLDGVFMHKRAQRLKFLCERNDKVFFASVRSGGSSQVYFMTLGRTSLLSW

Chain of p160ROCK protein kinase (Q13464 2-1354): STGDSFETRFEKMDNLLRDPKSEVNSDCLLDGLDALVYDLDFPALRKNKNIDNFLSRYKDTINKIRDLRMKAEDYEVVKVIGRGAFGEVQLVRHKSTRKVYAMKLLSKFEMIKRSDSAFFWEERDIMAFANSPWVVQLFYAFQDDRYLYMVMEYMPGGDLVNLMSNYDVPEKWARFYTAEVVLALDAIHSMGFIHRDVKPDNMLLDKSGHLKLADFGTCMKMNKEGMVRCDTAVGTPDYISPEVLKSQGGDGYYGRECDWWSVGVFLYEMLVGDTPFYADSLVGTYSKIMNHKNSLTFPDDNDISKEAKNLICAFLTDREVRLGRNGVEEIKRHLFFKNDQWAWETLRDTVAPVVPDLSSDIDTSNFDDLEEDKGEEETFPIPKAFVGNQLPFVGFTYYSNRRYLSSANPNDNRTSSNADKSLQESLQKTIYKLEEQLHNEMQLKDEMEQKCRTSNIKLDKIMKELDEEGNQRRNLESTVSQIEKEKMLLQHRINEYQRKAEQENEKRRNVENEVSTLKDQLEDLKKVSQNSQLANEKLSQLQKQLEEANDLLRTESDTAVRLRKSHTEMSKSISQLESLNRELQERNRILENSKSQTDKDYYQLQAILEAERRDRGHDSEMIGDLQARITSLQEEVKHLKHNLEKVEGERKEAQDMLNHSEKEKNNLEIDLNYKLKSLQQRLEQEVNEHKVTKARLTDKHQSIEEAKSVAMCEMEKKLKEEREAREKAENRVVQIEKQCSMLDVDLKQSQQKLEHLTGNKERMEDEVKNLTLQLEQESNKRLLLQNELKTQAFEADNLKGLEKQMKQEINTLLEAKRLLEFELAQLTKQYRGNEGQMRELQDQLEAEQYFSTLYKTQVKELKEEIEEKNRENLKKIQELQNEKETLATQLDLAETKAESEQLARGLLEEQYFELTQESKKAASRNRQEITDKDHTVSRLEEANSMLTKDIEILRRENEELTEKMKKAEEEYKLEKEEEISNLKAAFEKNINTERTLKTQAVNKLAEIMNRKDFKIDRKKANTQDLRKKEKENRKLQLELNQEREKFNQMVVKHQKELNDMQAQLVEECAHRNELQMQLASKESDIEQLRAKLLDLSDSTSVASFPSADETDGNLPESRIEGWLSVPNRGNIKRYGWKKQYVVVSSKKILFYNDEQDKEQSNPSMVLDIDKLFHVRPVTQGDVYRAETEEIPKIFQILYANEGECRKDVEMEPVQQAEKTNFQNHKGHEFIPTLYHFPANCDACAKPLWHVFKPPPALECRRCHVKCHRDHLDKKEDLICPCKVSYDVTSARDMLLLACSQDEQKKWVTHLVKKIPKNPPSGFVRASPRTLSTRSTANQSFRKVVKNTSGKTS
Chain of Vascular endothelial growth factor receptor 2 (VEGFR-2/FLK1) (P35968 20-1356): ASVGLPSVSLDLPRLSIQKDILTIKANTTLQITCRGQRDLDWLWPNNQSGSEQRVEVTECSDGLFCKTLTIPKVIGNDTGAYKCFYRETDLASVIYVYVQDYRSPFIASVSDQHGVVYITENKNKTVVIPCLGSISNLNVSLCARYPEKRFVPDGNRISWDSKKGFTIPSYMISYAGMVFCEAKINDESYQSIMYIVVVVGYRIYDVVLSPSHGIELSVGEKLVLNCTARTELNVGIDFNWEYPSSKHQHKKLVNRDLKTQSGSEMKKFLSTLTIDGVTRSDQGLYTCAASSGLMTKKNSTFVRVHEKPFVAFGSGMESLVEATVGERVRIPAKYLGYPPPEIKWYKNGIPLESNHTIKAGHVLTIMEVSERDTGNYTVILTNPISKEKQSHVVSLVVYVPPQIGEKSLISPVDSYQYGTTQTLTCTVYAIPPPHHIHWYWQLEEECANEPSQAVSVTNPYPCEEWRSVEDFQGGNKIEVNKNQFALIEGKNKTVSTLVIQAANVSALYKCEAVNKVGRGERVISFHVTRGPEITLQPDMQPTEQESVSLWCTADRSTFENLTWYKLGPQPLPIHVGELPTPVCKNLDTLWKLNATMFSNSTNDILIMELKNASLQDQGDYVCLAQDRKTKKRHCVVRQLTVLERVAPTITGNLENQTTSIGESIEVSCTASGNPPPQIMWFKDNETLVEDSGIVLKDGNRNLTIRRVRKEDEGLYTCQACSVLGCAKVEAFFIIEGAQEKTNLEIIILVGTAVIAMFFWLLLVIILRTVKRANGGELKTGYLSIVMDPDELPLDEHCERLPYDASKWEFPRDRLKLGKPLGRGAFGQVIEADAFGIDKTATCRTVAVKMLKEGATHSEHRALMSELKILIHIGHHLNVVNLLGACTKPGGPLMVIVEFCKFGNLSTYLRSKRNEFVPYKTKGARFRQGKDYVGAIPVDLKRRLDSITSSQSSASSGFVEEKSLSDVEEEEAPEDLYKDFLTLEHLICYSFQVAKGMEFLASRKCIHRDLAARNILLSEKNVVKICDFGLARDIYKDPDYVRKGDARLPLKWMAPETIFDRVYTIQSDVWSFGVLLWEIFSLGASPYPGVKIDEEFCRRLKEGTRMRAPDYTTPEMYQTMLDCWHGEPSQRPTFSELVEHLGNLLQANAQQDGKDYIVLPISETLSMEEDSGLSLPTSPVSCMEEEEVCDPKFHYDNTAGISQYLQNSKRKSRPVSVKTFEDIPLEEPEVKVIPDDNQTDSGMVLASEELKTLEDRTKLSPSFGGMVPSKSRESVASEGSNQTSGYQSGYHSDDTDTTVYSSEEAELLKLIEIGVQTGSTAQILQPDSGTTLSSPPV

As for `CNS(=O)(=O)C[C@H]1CC[C@H](N(C)c2ncnc3[nH]ccc23)CC1` [oclacitinib], the “Percent inhibition at 1000 nM oclacitinib (1st replicate)” value in test [1] is given as 40; 40%; at p160ROCK protein kinase, 34; 32%; in test [2] it was 41; 37%; in test [3], 32; 31%; in test [4], 42; 34%.

The values are drawn from publication PMC4265276 (Journal of Veterinary Pharmacology and Therapeutics, 2014).
